Measurements reported in ChEMBL document CHEMBL4689842, “EUbOPEN Chemogenomics Library wave 1” (2021).

Test system: Fibroblast
Experiment: Multiplex assay against human fibroblast
Type: toxicity, cell-based
In short: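 Per cents of healthy-nucleus cells form the tubulin, mitochondrial-mass and membrane-permeability phenotype values. Live cells were stained at seeding with Hoechst33342, BioTracker Green Microtubule Cytoskeleton Dye, MitoTracker Red and Annexin V Alexa Fluor 680. After compound addition they were imaged on a CQ1 microscope at 37°C and 5% CO2, and CellPathfinder machine-learning gating split them into Hoechst high-intensity objects or normal cells, normal cells into healthy, pyknosed or fragmented nuclei, and pyknosed cells into mitotic or apoptotic.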

[1] = 12 h, 1 µM, compound concentration 1 uM, replicate 1
[2] = 12 h, 1 µM, compound concentration 1 uM, replicate 2
[3] = 12 h, 10 µM, compound concentration 10 uM, replicate 1
[4] = 12 h, 10 µM, compound concentration 10 uM, replicate 2
[5] = 24 h, 1 µM, compound concentration 1 uM, replicate 1
[6] = 24 h, 1 µM, compound concentration 1 uM, replicate 2
[7] = 24 h, 10 µM, compound concentration 10 uM, replicate 1
[8] = 24 h, 10 µM, compound concentration 10 uM, replicate 2
[9] = 48 h, 1 µM, compound concentration 1 uM, replicate 1
[10] = 48 h, 1 µM, compound concentration 1 uM, replicate 2
[11] = 48 h, 10 µM, compound concentration 10 uM, replicate 1
[12] = 48 h, 10 µM, compound concentration 10 uM, replicate 2

COc1ccccc1CN[C@H]1C2CCN(CC2)[C@H]1C(c1ccccc1)c1ccccc1 [CP-96345]
Population Apoptotic (%) [1]: 64%
Population Fragmented Nuclei (%) [1]: 25%
Population Healthy Nuclei (%) [1]: 43%
Population Hoechst High Intensity Objects (%) [1]: 13%
Population Membrane Permeable-Phenotype (%) [1]: 27%
Population Mitochondria Different-Phenotype (%) [1]: 9%
Population Mitotic Cells (%) [1]: 35%
Population Normal (%) [1]: 86%
Population Pyknosed Nuclei (%) [1]: 30%
Population Tubulin-Different-Phenotype (%) [1]: 52%
Total Cell Count [1]: 146
Population Apoptotic (%) [2]: 66%
Population Fragmented Nuclei (%) [2]: 4%
Population Healthy Nuclei (%) [2]: 92%
Population Hoechst High Intensity Objects (%) [2]: 0%
Population Membrane Permeable-Phenotype (%) [2]: 4%
Population Mitochondria Different-Phenotype (%) [2]: 7%
Population Mitotic Cells (%) [2]: 33%
Population Normal (%) [2]: 100%
Population Pyknosed Nuclei (%) [2]: 3%
Population Tubulin-Different-Phenotype (%) [2]: 8%
Total Cell Count [2]: 90
Population Apoptotic (%) [3]: 67%
Population Fragmented Nuclei (%) [3]: 29%
Population Healthy Nuclei (%) [3]: 45%
Population Hoechst High Intensity Objects (%) [3]: 13%
Population Membrane Permeable-Phenotype (%) [3]: 6%
Population Mitochondria Different-Phenotype (%) [3]: 44%
Population Mitotic Cells (%) [3]: 32%
Population Normal (%) [3]: 86%
Population Pyknosed Nuclei (%) [3]: 25%
Population Tubulin-Different-Phenotype (%) [3]: 84%
Total Cell Count [3]: 129
Population Apoptotic (%) [4]: 50%
Population Fragmented Nuclei (%) [4]: 2%
Population Healthy Nuclei (%) [4]: 86%
Population Hoechst High Intensity Objects (%) [4]: 3%
Population Membrane Permeable-Phenotype (%) [4]: 1%
Population Mitochondria Different-Phenotype (%) [4]: 45%
Population Mitotic Cells (%) [4]: 50%
Population Normal (%) [4]: 96%
Population Pyknosed Nuclei (%) [4]: 10%
Population Tubulin-Different-Phenotype (%) [4]: 26%
Total Cell Count [4]: 77
Population Apoptotic (%) [5]: 63%
Population Fragmented Nuclei (%) [5]: 26%
Population Healthy Nuclei (%) [5]: 49%
Population Hoechst High Intensity Objects (%) [5]: 15%
Population Membrane Permeable-Phenotype (%) [5]: 23%
Population Mitochondria Different-Phenotype (%) [5]: 8%
Population Mitotic Cells (%) [5]: 36%
Population Normal (%) [5]: 84%
Population Pyknosed Nuclei (%) [5]: 24%
Population Tubulin-Different-Phenotype (%) [5]: 41%
Total Cell Count [5]: 161
Population Apoptotic (%) [6]: 54%
Population Fragmented Nuclei (%) [6]: 4%
Population Healthy Nuclei (%) [6]: 85%
Population Hoechst High Intensity Objects (%) [6]: 2%
Population Membrane Permeable-Phenotype (%) [6]: 1%
Population Mitochondria Different-Phenotype (%) [6]: 4%
Population Mitotic Cells (%) [6]: 45%
Population Normal (%) [6]: 97%
Population Pyknosed Nuclei (%) [6]: 9%
Population Tubulin-Different-Phenotype (%) [6]: 17%
Total Cell Count [6]: 114
Population Apoptotic (%) [7]: 55%
Population Fragmented Nuclei (%) [7]: 41%
Population Healthy Nuclei (%) [7]: 43%
Population Hoechst High Intensity Objects (%) [7]: 22%
Population Membrane Permeable-Phenotype (%) [7]: 3%
Population Mitochondria Different-Phenotype (%) [7]: 41%
Population Mitotic Cells (%) [7]: 44%
Population Normal (%) [7]: 77%
Population Pyknosed Nuclei (%) [7]: 14%
Population Tubulin-Different-Phenotype (%) [7]: 86%
Total Cell Count [7]: 156
Population Apoptotic (%) [8]: 40%
Population Fragmented Nuclei (%) [8]: 2%
Population Healthy Nuclei (%) [8]: 81%
Population Hoechst High Intensity Objects (%) [8]: 1%
Population Membrane Permeable-Phenotype (%) [8]: 2%
Population Mitochondria Different-Phenotype (%) [8]: 31%
Population Mitotic Cells (%) [8]: 60%
Population Normal (%) [8]: 98%
Population Pyknosed Nuclei (%) [8]: 16%
Population Tubulin-Different-Phenotype (%) [8]: 14%
Total Cell Count [8]: 92
Population Apoptotic (%) [9]: 42%
Population Fragmented Nuclei (%) [9]: 30%
Population Healthy Nuclei (%) [9]: 60%
Population Hoechst High Intensity Objects (%) [9]: 14%
Population Membrane Permeable-Phenotype (%) [9]: 20%
Population Mitochondria Different-Phenotype (%) [9]: 3%
Population Mitotic Cells (%) [9]: 57%
Population Normal (%) [9]: 85%
Population Pyknosed Nuclei (%) [9]: 9%
Population Tubulin-Different-Phenotype (%) [9]: 29%
Total Cell Count [9]: 169
Population Apoptotic (%) [10]: 50%
Population Fragmented Nuclei (%) [10]: 36%
Population Healthy Nuclei (%) [10]: 61%
Population Hoechst High Intensity Objects (%) [10]: 12%
Population Membrane Permeable-Phenotype (%) [10]: 25%
Population Mitochondria Different-Phenotype (%) [10]: 4%
Population Mitotic Cells (%) [10]: 50%
Population Normal (%) [10]: 87%
Population Pyknosed Nuclei (%) [10]: 2%
Population Tubulin-Different-Phenotype (%) [10]: 36%
Total Cell Count [10]: 82
Population Apoptotic (%) [11]: 83%
Population Fragmented Nuclei (%) [11]: 36%
Population Healthy Nuclei (%) [11]: 58%
Population Hoechst High Intensity Objects (%) [11]: 25%
Population Membrane Permeable-Phenotype (%) [11]: 2%
Population Mitochondria Different-Phenotype (%) [11]: 36%
Population Mitotic Cells (%) [11]: 16%
Population Normal (%) [11]: 75%
Population Tubulin-Different-Phenotype (%) [11]: 61%
Total Cell Count [11]: 172
Population Apoptotic (%) [12]: 25%
Population Fragmented Nuclei (%) [12]: 30%
Population Healthy Nuclei (%) [12]: 66%
Population Hoechst High Intensity Objects (%) [12]: 11%
Population Membrane Permeable-Phenotype (%) [12]: 24%
Population Mitochondria Different-Phenotype (%) [12]: 7%
Population Mitotic Cells (%) [12]: 75%
Population Normal (%) [12]: 88%
Population Pyknosed Nuclei (%) [12]: 4%
Population Tubulin-Different-Phenotype (%) [12]: 60%
Total Cell Count [12]: 113
